Source: ChEMBL document CHEMBL1955718, “Discovery of new orally effective analgesic and anti-inflammatory hybrid furoxanyl N-acylhydrazone derivatives” (Bioorg Med Chem, 2012)

Assays:
[1] = test system: HT-29; test: Inhibition of NF-kappaB activation expressed in human HT-29 cells assessed as inhibition of TNFalpha-stimulated IL8 release at 100 uM after 24 hrs by flow cytometric analysis relative to control; type: cell-based
Summary of the method: (§1)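 Reporter HT-29-NF-κB-hrGFP cells pretreated 2 h with compound (DMSO <0.5%) at the highest concentration with 100% survival, then stimulated with TNF-α (3 ng/mL final) for 18–24 h at 37 °C. IL-8 in clarified supernatant measured by flow cytometric bead assay (500 events). Expressed as % of TNF-α/DMSO control ± SD; thalidomide as reference.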

[2] = test system: HT-29; test: Pro-inflammatory activity in NFkappaB-GFP transfected human HT-29 cells at 25 to 400 uM after 24 hrs by propidium iodide staining-based flow cytometric analysis; type: ADME, cell-based; details: ht-29, 24 h
Summary of the method: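 Reporter HT-29-NF-κB-hrGFP cells given compound alone, without TNF-α, for 18–24 h at 37 °C after the same 2 h pre-incubation. GFP-positive live (propidium iodide-excluding) cells counted by flow cytometry; IL-8 in supernatant measured by bead-based flow cytometry.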

[3] = Induction of NO release in 0.1 M Tris-HCl and 0.1 mM DTPA at pH 8.3 measured for 20 mins in presence of cysteine; type: physicochemical; details: buffer, pH 8.3, 20 min
Summary of the method: (§2)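 Electrochemical NO detection with an ISO-NOP sensor. Compounds in DMSO added to 0.1 M Tris-HCl, 0.1 mM DTPA at pH 7.4 or 8.3. Cysteine (300 or 100 µM) added and NO recorded for 20 min at 25 or 37 °C; compound:Cys ratio 1:1 at 25 °C, with 3:1 and 37 °C runs also made.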

[4] = Cytotoxicity against human HT-29 cells expressing NF-kappaB-hrGFP assessed as highest non-cytotoxic dose for 100% cell survival after 24 hrs by MTT assay; type: cell-based; details: read-out: Activity
Summary of the method: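 HT-29 cells stably carrying pNF-κB-hrGFP, seeded at 0.5 × 10^6/mL in DMEM with 10% FBS, grown 24 h at 37 °C, 5% CO2. Compounds added in DMSO (<0.5% v/v final) at 12.5–400 µM for 24 h. Viability by MTT reduction (2 h), formazan dissolved in DMSO/glycine buffer, read at 560 nm.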

[5] = test system: Glycine max; test: Inhibition of soybean lipoxygenase using arachidonic acid as substrate at 50 uM
Summary of the method: (§3)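 Soybean 15-lipoxygenase kit assay, arachidonic acid substrate, H2O2 as lipoxygenating agent in 0.1 M Tris-HCl pH 7.4. Single-point screen at 50 µM. IC50 found by varying concentration over 10–100 µM. Quercetin at 4 µM as positive control; duplicate means; Student t-test.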

[6] = Cytotoxicity against mouse […] cells after 48 hrs by MTT assay; type: cell-based
Summary of the method: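 J774 macrophages in DMEM (4 mM L-glutamine, 10% heat-inactivated FBS) were seeded at 1 × 10^5 cells/well and grown for 48 h at 37 °C, 5% CO2. They were then exposed to compounds at 25–400 µM for 48 h. MTT (0.1 mg/mL final) was added for 3 h, formazan was dissolved in DMSO/glycine buffer pH 10.5, and absorbance was read at 560 nm to give an IC50.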

[7] = test system: HT-29; test: Inhibition of TNFalpha-induced NF-kappaB activation expressed in human HT-29 cells coexpressing hrGFP at 100 uM after 24 hrs by propidium iodide staining-based flow cytometric analysis relative to control; type: cell-based
Summary of the method: (§4)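 HT-29 cells stably expressing NF-κB-driven hrGFP given compound (DMSO <0.5%) for 2 h at the maximum non-cytotoxic concentration, then TNF-α at 3 ng/mL final for 18–24 h. Cells trypsinised and stained with propidium iodide; 5000 events gated on FSC/SSC. The %GFP-positive among PI-excluding live cells is normalised to TNF-α/DMSO control, ± SD.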

[8] = test system: HT-29; test: Inhibition of TNFalpha-induced NF-kappaB activation expressed in human HT-29 cells coexpressing hrGFP at 400 uM after 24 hrs by propidium iodide staining-based flow cytometric analysis relative to control; type: cell-based; summary of the method: as §4
[9] = test system: HT-29; test: Inhibition of NF-kappaB activation expressed in human HT-29 cells assessed as inhibition of TNFalpha-stimulated IL8 release at 400 uM after 24 hrs by flow cytometric analysis relative to control; type: cell-based; summary of the method: as §1
[10] = Inhibition of soybean lipoxygenase using arachidonic acid as substrate; set-up: species or system Glycine max; summary of the method: as §3
[11] = test system: Rattus norvegicus; test: Antiinflammatory activity in albino rat assessed as inhibition of carrageenan-induced paw edema at 100 umol/kg, po administered 1 hr before carrageenan challenge measured after 3 hrs by plethysmometric analysis relative to control; type: functional
Summary of the method: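 Albino rats of both sexes (150–200 g) were dosed orally as a suspension in 1% Tween 80 in saline, with vehicle controls. After 1 h, 0.1 mL 1% carrageenan or saline was injected subplantar. Paw volume was read by glass plethysmometer at 3 h. Edema = carrageenan-paw minus saline-paw volume; % inhibition vs vehicle; Student t-test.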

[12] = test system: Mus musculus; test: Analgesic activity in albino mouse assessed as inhibition of acetic acid-induced abdominal constriction at 100 umol/kg, po administered 1 hr before acetic acid challenge measured after 60 mins relative to control; type: functional; details: Abdomen
Summary of the method: (§5)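 Albino mice of both sexes (18–23 g) were dosed orally as a suspension in 5% arabic gum in saline, with vehicle controls. After 1 h they received 0.6% acetic acid ip (0.1 mL/10 g). Constrictions were counted for 20 min starting 10 min after injection. Data are % inhibition vs vehicle, mean ± SEM, Student t-test.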

[13] = Induction of NO release in 0.1 M Tris-HCl and 0.1 mM DTPA at pH 7.4 measured for 20 mins in presence of cysteine; type: physicochemical; details: buffer, pH 7.4, 20 min; summary of the method: as §2
[14] = test system: Mus musculus; test: Analgesic activity in albino mouse assessed as inhibition of acetic acid-induced abdominal constriction at 100 umol/kg, po administered 1 hr before acetic acid challenge measured after 30 mins relative to control; type: functional; details: Abdomen; summary of the method: as §5
[15] = test system: HT-29; test: Inhibition of TNF-alpha-induced NFkappaB activation expressed in human HT-29 cells coexpressing hrGFP at 50 uM after 24 hrs by propidium iodide staining-based flow cytometric analysis relative to control; type: cell-based; summary of the method: as §4

Compound | inhibition [1] [%] | Activity [2] | Activity [3] [nM/min] | MNTC at 24 h [4] [µM] | inhibition [5] [%] | IC50 [6] [µM] | NF-kappaB activity (% of TNF-alpha control) [7] [%] | NF-kappaB activity (GFP-positive cells), % of TNF-alpha control [8] [%] | inhibition [9] [%] | IC50 [10] [µM] | inhibition in vivo at 100 µmol/kg [11] [%] | inhibition in vivo at 100 µmol/kg [12] [%] | Activity [13] [nM/min] | inhibition in vivo at 100 µmol/kg [14] [%] | NF-kappaB activation (% of TNF-alpha control) [15] [%]
COc1cc(/C=N/NC(=O)c2no[n+]([O-])c2C)ccc1O | 77 | Non-toxic | 0 | 100 | 1 | > 400 | 149 |  |  |  |  |  |  |  | 
COc1ccc(/C=N/NC(=O)c2no[n+]([O-])c2C)cc1O |  | Non-toxic |  | 400 | 58 | > 400 |  | 117 | 59 |  |  |  |  |  | 
Cc1c(C(=O)N/N=C/c2ccc3c(c2)OCO3)no[n+]1[O-] | 98 | Non-toxic |  | 100 |  | > 400 | 97 |  |  |  |  |  |  |  | 
Cc1c(C(=O)N/N=C/c2ccco2)no[n+]1[O-] | 82 | Non-toxic |  | 100 | 0 | > 400 | 99 |  |  |  |  |  |  |  | 
Cc1c(C(=O)N/N=C/c2cccs2)no[n+]1[O-] | 75 | Non-toxic |  | 100 | 10 | > 400 | 122 |  |  | > 100 | 0 | 14 |  |  | 
Cc1nc2ccccn2c1C(=O)N/N=C/c1c(-c2ccccc2)no[n+]1[O-] |  | Non-toxic | 0 | 400 | 0 | 56 |  | 32 | 38 |  | 18 | 14 | 0 | 2 | 
Cc1c(C(=O)N/N=C/c2ccc([N+](=O)[O-])o2)no[n+]1[O-] | 48 | Non-toxic |  | 100 |  | 96 | 136 |  |  |  | 14 | 13 |  |  | 
COc1ccc(/C=N/NC(=O)c2no[n+]([O-])c2C)cc1OC |  | Non-toxic |  | 400 | 0 | > 400 |  | 120 | 68 |  | 4 | 17 |  |  | 
Cc1c(/C=N/NC(=O)c2no[n+]([O-])c2C)no[n+]1[O-] | 65 | Non-toxic |  | 100 | 55 | > 400 | 127 |  |  | 50 | 10 | 14 |  |  | 
Cc1c(/C=N/NC(=O)c2ccc3c(c2)OCO3)no[n+]1[O-] |  | Non-toxic |  | 400 |  | 132 |  | 102 | 106 |  |  |  |  |  | 
Cc1c(C(=O)N/N=C/c2ccc(Br)cc2)no[n+]1[O-] | 61 | Non-toxic |  | 100 | 0 | 162 | 126 |  |  |  | 0 | 23 |  |  | 
NNC(=O)c1ccc2c(c1)OCO2 |  | Non-toxic |  | 50 |  | > 400 |  |  |  |  |  |  |  |  | 118
